Columns and labels:
[1] = test system: Trypanosoma brucei brucei; assay: Trypanocidal activity against Trypanosoma brucei brucei assessed as reduction in intracellular ATP production incubated for 72 hrs by CellTiter-Glo luminescent cell viability assay; assay type: functional, organism-based
Summary of the method: (§1)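 Bloodstream trypanosomes in 96-well culture were exposed to compound in 5-fold serial dilutions from 25 µg/mL to 1.6 ng/mL for 72 h. Seeding and temperature: T. b. brucei, T. b. gambiense and T. b. rhodesiense at 5×10^3 cells/mL and 37 °C; T. evansi at 1×10^4 cells/mL and 37 °C; T. congolense at 2×10^5 cells/mL and 33 °C. Viability was read as intracellular ATP by CellTiter-Glo luminescence. Three replicates; IC50 calculated.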

[2] = test system: Trypanosoma evansi; assay: Trypanocidal activity against Trypanosoma evansi assessed as reduction in intracellular ATP production incubated for 72 hrs by CellTiter-Glo luminescent cell viability assay; assay type: functional, organism-based; summary of the method: as §1
[3] = test system: Trypanosoma brucei rhodesiense; assay: Trypanocidal activity against Trypanosoma brucei rhodesiense assessed as reduction in intracellular ATP production incubated for 72 hrs by CellTiter-Glo luminescent cell viability assay; assay type: functional, organism-based; summary of the method: as §1
[4] = test system: Trypanosoma congolense; assay: Trypanocidal activity against Trypanosoma congolense assessed as reduction in intracellular ATP production incubated for 72 hrs by CellTiter-Glo luminescent cell viability assay; assay type: functional, organism-based; summary of the method: as §1
[5] = test system: Trypanosoma brucei gambiense; assay: Trypanocidal activity against Trypanosoma brucei gambiense assessed as reduction in intracellular ATP production incubated for 72 hrs by CellTiter-Glo luminescent cell viability assay; assay type: functional, organism-based; summary of the method: as §1
[6] = test system: MDBK cells (Bos taurus); assay: Cytotoxicity against bovine MDBK cells assessed as reduction in cell viability incubated for 72 hrs by CCK8 assay
[7] = Selectivity index, ratio of IC50 for cytotoxicity against bovine MDBK cells to IC50 for Trypanocidal activity against Trypanosoma congolense
[8] = Selectivity index, ratio of IC50 for cytotoxicity against bovine MDBK cells to IC50 for Trypanocidal activity against Trypanosoma brucei gambiense; settings: cattle
[9] = Selectivity index, ratio of IC50 for cytotoxicity against bovine MDBK cells to IC50 for Trypanocidal activity against Trypanosoma evansi
[10] = Selectivity index, ratio of IC50 for cytotoxicity against bovine MDBK cells to IC50 for Trypanocidal activity against Trypanosoma brucei rhodesiense
[11] = Selectivity index, ratio of IC50 for cytotoxicity against bovine MDBK cells to IC50 for Trypanocidal activity against Trypanosoma brucei brucei; settings: cattle

| Compound | IC50 [1] | IC50 [2] | IC50 [3] | IC50 [4] | IC50 [5] | IC50 [6] | selectivity ratio [7] | selectivity ratio [8] | selectivity ratio [9] | selectivity ratio [10] | selectivity ratio [11] |
| --- | --- | --- | --- | --- | --- | --- | --- | --- | --- | --- | --- |
| COc1ccc(-c2cnc(-c3ccc(OC)cc3)o2)cc1 | > 88.9 µM | > 88.9 µM | > 88.9 µM | > 88.9 µM | > 88.9 µM | > 355 µM | – | – | – | – | – |
| COc1ccc(-c2cnc(-c3ccc(OC)c(OC)c3OC)o2)c(OC)c1OC | 37.6 µM | 60.4 µM | 31.4 µM | 16.4 µM | 40.5 µM | 39.7 µM | 2.4 | 0.98 | 0.66 | 1.3 | 1.1 |
| COc1cccc(-c2ncc(-c3ccccc3OC)o2)c1 | > 88.9 µM | > 88.9 µM | > 88.9 µM | 6.7 µM | > 88.9 µM | 161 µM | 24 | < 1.8 | < 1.8 | < 1.8 | < 1.8 |
| Oc1ccc(O)c(-c2ncc(-c3ccccc3O)o2)c1 | 25.9 µM | 22.2 µM | 84.2 µM | 9.5 µM | 80.9 µM | 77.4 µM | 8.2 | 0.96 | 3.5 | 0.92 | 3 |
| Oc1ccc(O)c(-c2cnc(-c3cc(O)ccc3O)o2)c1 | 54.7 µM | 44.4 µM | 72.1 µM | 8.6 µM | 78.3 µM | 22.7 µM | 2.6 | 0.29 | 0.51 | 0.31 | 0.41 |
| COc1cccc(-c2cnc(-c3ccc(OC)c(OC)c3OC)o2)c1OC | 64.1 µM | 19.9 µM | 64.5 µM | 51.3 µM | 63.1 µM | > 269 µM | > 5.3 | > 4.3 | > 14 | > 4.2 | > 4.2 |
| COc1cccc(-c2cnc(-c3cccc(OC)c3OC)o2)c1 | 76 µM | 68.2 µM | 76.1 µM | 10.3 µM | 73.9 µM | 96.3 µM | 9.3 | 1.3 | 1.4 | 1.3 | 1.3 |
| Oc1ccccc1-c1nnc(-c2cccc(O)c2O)o1 | 1.9 µM | 0.81 µM | 1.9 µM | 0.67 µM | 1.9 µM | 5.9 µM | 8.8 | 3.1 | 7.2 | 3.1 | 3.1 |
| CC(=O)Oc1ccccc1-c1cnc(-c2cccc(OC(C)=O)c2OC(C)=O)o1 | 4.6 µM | 5.6 µM | 2.5 µM | 0.8 µM | 6.5 µM | 5.3 µM | 6.6 | 0.82 | 0.96 | 2.1 | 1.2 |
| COc1ccc(-c2ncc(-c3ccccc3OC)o2)c(OC)c1 | 75.3 µM | 65.1 µM | 59.2 µM | 15.3 µM | 35.8 µM | 59.5 µM | 3.9 | 1.7 | 0.91 | 1 | 0.79 |
| Oc1ccccc1-c1nnc(-c2cccc(O)c2O)s1 | 3.9 µM | 2.1 µM | 4.4 µM | 0.85 µM | 4.6 µM | 13.6 µM | 16 | 3 | 6.3 | 3.1 | 3.5 |
| COc1ccccc1-c1cnc(-c2ccccc2OC)o1 | > 88.9 µM | > 88.9 µM | > 88.9 µM | 2.8 µM | > 88.9 µM | > 355 µM | > 128 | – | – | – | – |
| COc1cccc(-c2ncc(-c3ccccc3OCc3ccccc3)o2)c1OC | 15.5 µM | 16.7 µM | 15.8 µM | 7.7 µM | 16.2 µM | 97.6 µM | 13 | 6 | 5.8 | 6.2 | 6.3 |
| Oc1ccc(O)c(-c2cnc(-c3ccccc3)o2)c1 | 20.6 µM | 12.2 µM | 18.1 µM | 4.7 µM | 17.8 µM | 7.5 µM | 1.6 | 0.42 | 0.61 | 0.42 | 0.36 |
